Laboratory results: ChEMBL document CHEMBL1121520, “Synthesis of analogues of the carboxyl protease inhibitor pepstatin. Effects of structure on inhibition of pepsin and renin” (J Med Chem, 1980)

Assays:
Pepsin A [1] = biological target: Pepsin A (Sus scrofa, UniProt P00791); assay: Pepsin inhibition was measured using the synthetic heptapeptide substrate Phe-Gly-His-Phe-(N02)-Phe-Ala- Phe-OMe
Method in brief: (§1)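 Nitrophenylalanine-containing heptapeptide substrate hydrolysis by pepsin; run at five substrate and three inhibitor concentrations per analogue, with Ki calculated by a previously described method.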

Renin (Sus scrofa) = assay: Inhibition of renin was measured using hog kidney renin and the radiolabeled synthetic substrate, H-Ile-His-Pro-Phe-His-Leu-[14C]Leu-Val-Tyr-Ser-OH
Pepsin A [2] = biological target: Pepsin A (Homo sapiens, UniProt P0DJD9); assay: Pepsin inhibition using synthetic heptapeptide substrate Phe-Gly-His-Phe-(N02)-Phe-Ala- Phe-OMe; method in brief: as §1
Pepsin A (Homo sapiens, UniProt P0DJD9), sequence (P0DJD9 whole entry): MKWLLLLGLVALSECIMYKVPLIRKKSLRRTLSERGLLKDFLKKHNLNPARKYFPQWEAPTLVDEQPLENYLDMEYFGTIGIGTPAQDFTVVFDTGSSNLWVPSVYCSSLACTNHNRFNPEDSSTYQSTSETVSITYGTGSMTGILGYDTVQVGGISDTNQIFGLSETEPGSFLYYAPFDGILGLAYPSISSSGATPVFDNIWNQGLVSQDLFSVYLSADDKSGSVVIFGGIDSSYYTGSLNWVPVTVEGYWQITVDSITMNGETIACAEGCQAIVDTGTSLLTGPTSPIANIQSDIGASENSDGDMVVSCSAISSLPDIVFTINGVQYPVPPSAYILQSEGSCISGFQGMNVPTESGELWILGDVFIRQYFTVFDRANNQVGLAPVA

Pepsin A (Sus scrofa, UniProt P00791), sequence (P00791 whole entry): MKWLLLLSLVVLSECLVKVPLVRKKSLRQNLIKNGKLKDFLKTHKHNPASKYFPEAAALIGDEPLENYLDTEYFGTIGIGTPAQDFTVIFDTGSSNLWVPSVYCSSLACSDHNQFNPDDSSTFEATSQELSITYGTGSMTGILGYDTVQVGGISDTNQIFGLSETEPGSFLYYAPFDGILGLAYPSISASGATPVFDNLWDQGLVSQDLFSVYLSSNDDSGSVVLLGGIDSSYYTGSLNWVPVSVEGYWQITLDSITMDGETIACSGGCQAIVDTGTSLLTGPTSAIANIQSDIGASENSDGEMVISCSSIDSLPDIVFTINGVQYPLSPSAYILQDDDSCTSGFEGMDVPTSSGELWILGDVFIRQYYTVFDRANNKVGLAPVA

Row | SMILES | Ki (Pepsin A [1]) | IC50 (Renin (Sus scrofa)) | Ki (Pepsin A [2])
1 | CC(C)CC(=O)N[C@@H](C(=O)N[C@@H](CC(C)C)C(O)CC(N)=O)C(C)C (stereo partly drawn) | ~1000 nM | > 330000 nM | –
2 | CC(C)CC(=O)N[C@@H](C(=O)N[C@@H](C(=O)NC(CC(C)C)[C@@H](O)CC(=O)N[C@H](C)C(=O)NC(CC(C)C)[C@@H](O)CO)C(C)C)C(C)C (stereo partly drawn) | 0.0457 nM | – | –
3 | CC(C)CCNC(=O)[C@H](C)NC(=O)C[C@H](O)NC(C(=O)[C@H](NC(=O)CC(C)C)C(C)C)c1ccccc1 (stereo partly drawn) | 0.9 nM | – | –

More lines, now with the values ahead:

Row | Ki (Pepsin A [1]) | IC50 (Renin (Sus scrofa)) | Ki (Pepsin A [2]) | SMILES
4 | 350 nM | > 330000 nM | – | CC(C)CCNC(=O)[C@@H](C)NC(=O)C[C@H](O)C(CC(C)C)NC(=O)CC(C)C (stereo partly drawn)
5 | 1.1 nM | – | – | CC(C)CCNC(=O)[C@H](C)NC(=O)C[C@H](O)C(CC(C)C)NC(=O)[C@H](NC(=O)CC(C)C)C(C)C (stereo partly drawn)
6 | – | – | 3000 nM | CC(C)CCNC(=O)[C@H](C)NC(=O)C[C@@H](O)C(CC(C)C)NC(=O)[C@H](NC(=O)CC(C)C)C(C)C (stereo partly drawn)
